According to ChEMBL document CHEMBL3352099, “Anti-osteoporotic and antioxidant activities of chemical constituents of the aerial parts of Ducrosia ismaelis” (Bioorg Med Chem Lett, 2014):

Tests used:
[1] = Antioxidant activity assessed as AAPH-induced peroxyl radical scavenging activity by oxygen radical absorbance assay; assay type: physicochemical
Summary of the method: (§1)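 Peroxyl radical scavenging measured by ORAC, a hydrogen atom transfer assay. Compounds tested at 1-10 µM. Values expressed as µM Trolox equivalents (TE).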

[2] = Antioxidant activity assessed as AAPH-induced peroxyl radical scavenging activity at 10 uM by oxygen radical absorbance assay relative to trolox; assay type: physicochemical; summary of the method: as §1
[3] = tested on: RAW264.7; experiment: Antiosteoporotic activity in mouse RAW264.7 cells assessed as inhibition of RANKL-induced osteoclast formation after 5 days by TRAP assay relative to untreated control; assay type: functional, cell-based
Summary of the method: (§2)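 RAW 264.7 pre-osteoclast cells induced to form osteoclasts with RANKL. Compounds tested at concentrations up to 10 µM. TRAP activity is expressed as percent of the untreated control, as mean ± SD with n = 3. The untreated control (C) and the RANKL-treated control (TC) are both included.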

[4] = tested on: RAW264.7; experiment: Antiosteoporotic activity in mouse RAW264.7 cells assessed as inhibition of RANKL-induced osteoclast formation at 10 uM after 5 days by TRAP assay relative to untreated control; assay type: functional; parameters: scale not given: the % may be the effect or the level left; summary of the method: as §2
[5] = Antioxidant activity assessed as reduction of Cu2+ to Cu+ at 10 uM by reduction assay relative to trolox; assay type: physicochemical
Summary of the method: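 Single electron transfer reducing-capacity assay measuring reduction of Cu2+ ions. Compounds tested at up to 10.0 µM. Values expressed as µM Trolox equivalents, as mean ± SD of three measurements.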

Activity [1]	Ratio [2]	Ratio [5]	Compound	Activity [3]	Activity [4] [%]
Dose-dependent effect	> 20	–	CC(C)=CCc1c(O)ccc(C(=O)/C=C/c2ccc(O)cc2)c1O [ISOBAVACHALCONE]	–	–
Dose-dependent effect	–	–	O=c1oc2cc(O)ccc2c2oc3cc(O)ccc3c12 [COUMESTROL]	–	–
Dose-dependent effect	–	23.44	COc1cc([C@H]2OC[C@H]3[C@@H]2CO[C@@H]3c2cc(OC)c(OC)c(OC)c2)cc(OC)c1O	–	–
Dose-dependent effect	> 20	–	O=c1c(-c2ccc(O[C@@H]3O[C@H](CO)[C@@H](O)[C@H](O)[C@H]3O)cc2)coc2cc(O)ccc12	Dose-dependent effect	104.77
Dose-dependent effect	> 20	–	OC[C@H]1O[C@@H](Oc2ccc3c(c2)OC[C@@]2(O)c4ccc(O)cc4O[C@@H]32)[C@H](O)[C@@H](O)[C@@H]1O	–	–
Dose-dependent effect	–	–	CC1=CC(=O)CC(C)(C)[C@H]1CC[C@@H](C)O[C@@H]1O[C@H](CO)[C@@H](O)[C@H](O)[C@H]1O	–	–
Dose-dependent effect	26.55	–	O=c1c(-c2ccc(O)cc2)coc2cc(O[C@@H]3O[C@H](CO)[C@@H](O)[C@H](O)[C@H]3O)cc(O)c12 [GENISTIN]	–	–
Dose-dependent effect	–	–	COc1cc(O)c2c(=O)c(-c3ccc(O[C@@H]4O[C@H](CO)[C@@H](O)[C@H](O)[C@H]4O)cc3)coc2c1	–	–
Dose-dependent effect	–	–	COc1cc([C@H]2OC[C@H]3[C@@H]2CO[C@@H]3c2ccc(O[C@@H]3O[C@H](CO)[C@@H](O)[C@H](O)[C@H]3O)c(OC)c2)ccc1O	–	–
Dose-dependent effect	–	–	COc1cc(/C=C/CO)ccc1O[C@@H]1O[C@H](CO)[C@@H](O)[C@H](O)[C@H]1O [CONIFERIN]	–	–
Dose-dependent effect	–	–	COC(=O)/C=C\c1ccc(O)c(CC=C(C)C)c1	Dose-dependent effect	85.05
Dose-dependent effect	–	–	C=CCc1ccc(O[C@@H]2O[C@H](CO)[C@@H](O)[C@H](O)[C@H]2O)c(OC)c1 [CITRUSIN C]	Dose-dependent effect	100.93
Dose-dependent effect	> 20	–	O=c1c(-c2ccc(O)cc2)coc2cc(O[C@@H]3O[C@H](CO)[C@@H](O)[C@H](O)[C@H]3O)ccc12 [DAIDZIN]	–	–
Dose-dependent effect	–	–	O=C(c1ccc(O)cc1O[C@@H]1O[C@H](CO)[C@@H](O)[C@H](O)[C@H]1O)[C@H](O)Cc1ccc(O)cc1	–	–

Compound	Activity [1]	Ratio [2]	Ratio [5]	Activity [3]	Activity [4] [%]
COc1cc([C@H]2OC[C@H]3[C@@H]2CO[C@@H]3c2cc(OC)c(O[C@@H]3O[C@H](CO)[C@@H](O)[C@H](O)[C@H]3O)c(OC)c2)cc(OC)c1O[C@@H]1O[C@H](CO)[C@@H](O)[C@H](O)[C@H]1O [LIRIODENDRIN]	Dose-dependent effect	–	–	Dose-dependent effect	106.05
